Source: PubChem BioAssay
LEDGF integ inh: blockers of LEDGF/p75-dependent integrase strand transfer – biochemical, TR-FRET, high throughput, primary screen. AID 743269, 2014. TR-FRET IN-LEDGF/p75 DNA integration, Eu/Cy5. inhibition, % at 3.7 µM. 370,000 compounds, 0.64% hits;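 active means inhibition above the screen-wide mean plus 3 SD, cut at about 13% in these data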;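 further: signal is the Cy5 over europium emission ratio at 671 and 618 nm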
MBD2 inh: inhibitors of MBD2 binding to methylated DNA, primary screen, biochemical, TR-FRET, DNA-binding domain, human; MBD2 binding to methylated oligonucleotide; 370,000 compounds, 0.31% hits; inhibition, % at 4.4 µM; Methyl-CpG-binding domain protein 2 (Homo sapiens), Q9UBB5; in the data active means inhibition above about 13%
Target sequence (Q9UBB5 whole entry, looked up, the tested form may be a part): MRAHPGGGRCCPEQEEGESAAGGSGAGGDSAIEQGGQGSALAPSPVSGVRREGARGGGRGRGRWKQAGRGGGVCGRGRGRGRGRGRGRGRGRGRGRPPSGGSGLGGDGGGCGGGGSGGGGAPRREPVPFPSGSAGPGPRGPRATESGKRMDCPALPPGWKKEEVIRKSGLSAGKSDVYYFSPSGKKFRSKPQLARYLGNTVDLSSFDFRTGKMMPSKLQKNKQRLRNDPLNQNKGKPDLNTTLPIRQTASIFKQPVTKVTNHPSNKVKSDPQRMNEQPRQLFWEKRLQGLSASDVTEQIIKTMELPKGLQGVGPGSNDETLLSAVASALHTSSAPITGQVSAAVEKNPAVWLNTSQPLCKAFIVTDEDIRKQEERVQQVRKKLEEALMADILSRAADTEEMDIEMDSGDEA
TDP2 inh: human TDP2 enzyme inhibitors, primary screen, biochemical, epi absorbance, recombinant enzyme; Tyrosyl-DNA phosphodiesterase 2 (Homo sapiens), O95551; T5PNP hydrolysis, p-nitrophenol absorbance 415 nm; inhibition, % at 12.8 µM; 370,000 compounds, 0.34% hits; AID 720702, 2013;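 active means inhibition above the mean of all tested compounds plus 3 SD, set per campaign, cut at about 25% in these data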
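Material: recombinant human TDP2; quantity: TDP2 enzyme at 120 nM final; medium: Tris-HCl pH 7.5 with MgCl2; compound: single concentration, 12.8 µM nominal, with 1% DMSO; incubation: 2 h enzyme incubation at 37 °C; signal: epi absorbance; measure: percent inhibition; benchmarks: high control without enzyme, low control DMSO plus TDP2; repeats: singlicate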
UHRF1 MBD2 ctr: UHRF1 methylated DNA binding inhibitors, primary screen, counter-screen for MBD2 inhibitor project, biochemical, TR-FRET, human UHRF1, single concentration. AID 687016, 2013. inhibition, % at 4.4 µM. UHRF1 binding to methylated oligo. 370,000 compounds, 0.75% hits. E3 ubiquitin-protein ligase UHRF1 (Homo sapiens), Q96T88; in the data active means inhibition above about 21%;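 further: UHRF1 SRA domain binding a hemimethylated CpG hairpin DNA probe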
TDP2 confirm: human TDP2 enzyme inhibitors, retest, confirmation, biochemical, epi absorbance, recombinant enzyme | inhibition, % at 12.8 µM | absorbance read-out | 1,100 compounds, 22% hits | shares compounds with TDP2 inh; in the data active means inhibition above about 25%
Large screens that a line does not name were inactive (follow-up assays come after a bar, where shown). Shown are actives, neighbours in structure and some others; about 1.6% of the full set was active somewhere.

COC(=O)C1=C(C)N(Cc2cccc(C(F)(F)F)c2)C(=NCc2cc(OC)c(OC)c(OC)c2)NC1CCc1ccccc1 (configuration not stated)	none
Cc1ccc(S(=O)(=O)N(C)CC(=O)Nc2ccc(C)cn2)cc1	none
NS(=O)(=O)c1ccc(CCNCC(=O)NCc2ccccc2Cl)cc1	TDP2 inh 26.7 | TDP2 confirm inactive
CCNC(=S)NNC(=O)c1ccc(OC)cc1	TDP2 inh 64.9 | TDP2 confirm inactive
CCN1CCN(C2=C(NS(=O)(=O)c3ccc(Br)cc3)C(=O)c3ccccc3C2=O)CC1	TDP2 inh 28 | TDP2 confirm inactive
CN(CCOC(=O)c1occ2ccccc12)C1CN(Cc2cn(Cc3ccccc3Cl)nn2)S(=O)(=O)C1 (configuration not stated)	none
CN(CCC#N)C(=O)COC(=O)/C=C/c1cccs1	none
CCCCN(C)C(=O)C1CCN(S(=O)(=O)c2ccc3[nH]c(=O)oc3c2)CC1	none
Cc1[nH]n(-c2ccccc2)c(=O)c1/C=N/NC(=O)COc1ccccc1[N+](=O)[O-]	none
O=C(NC(=S)Nc1ccccc1N1CCCC1)c1ccco1	TDP2 inh 38.1 | TDP2 confirm 29.4
COc1ccc(CNC(=S)OC2CCC23CCC(c2ccccc2)CC3)cc1 (configuration not stated)	none
NC(=O)c1cc2ccccc2o/c1=N\NC(=O)c1ccncc1	TDP2 inh 32 | TDP2 confirm inactive
O=C(Nc1ccccc1)/C(=C/c1ccc([N+](=O)[O-])cc1)NC(=O)c1ccco1	TDP2 inh 24.6 | TDP2 confirm inactive
C=CCn1c(N)c(C(=O)NCC2CCCO2)c2nc3ccccc3nc21 (configuration not stated)	TDP2 inh 35.0 | TDP2 confirm inactive
CCCCc1c(-c2ccccc2OC)ncn1Cc1ccccc1	none
O=C1C=C(Nc2ccccc2C(=O)O)c2ccccc2C1=O	TDP2 inh 45.7 | TDP2 confirm 50.5
CC(=O)NC(Cc1ccc(F)cc1)C(=O)NC1CCN(C(=O)Nc2ccc(F)cc2)CC1 (configuration not stated)	TDP2 inh 25.2 | TDP2 confirm inactive
CCOC(=O)c1ccccc1NC(=S)N1CCC(N2CCCCC2)CC1	TDP2 inh 33.6 | TDP2 confirm inactive
CCOc1ccc(NC(=O)CN(C)C(=O)c2ccccc2OCc2c(C)noc2C)cc1OCC	TDP2 inh 25.6 | TDP2 confirm inactive
COC(=O)[C@]1(C)N[C@H](CN(C)C(=O)Nc2ccc(OC)cc2)[C@@H]2C(=O)N(C)C(=O)[C@@H]21	TDP2 inh 48 | TDP2 confirm inactive
Cc1ccccc1Cn1cc(CN2[C@@H](C)COc3cc(Br)ccc3S2(=O)=O)nn1	none
S=C(NCc1ccc(Cl)cc1)OC1CCC12CCC(c1ccccc1)CC2 (configuration not stated)	none
CC1=NN(c2ccc(Cl)c(C(=O)O)c2)C(=O)C1	TDP2 inh 44 | TDP2 confirm inactive
O=C(Cn1ncc2c1-c1ccccc1OC2)N1CCN(Cc2ccccc2)CC1	TDP2 inh 28.5, UHRF1 MBD2 ctr 27.2 | TDP2 confirm inactive
COc1ccc(/C=C/S(=O)(=O)NCCc2ccccc2)c(CNC(=O)OC(C)(C)C)c1	none
COc1c2c(cc3c1C(CC(O)Cc1ccccc1)N(C)CC3)OCO2 (configuration not stated)	TDP2 inh 25 | TDP2 confirm inactive
O=c1cc(-c2ccc(Cl)cc2)[nH][nH]1	TDP2 inh 74 | TDP2 confirm inactive
Cc1ccc(C(=O)N/C(=C\c2ccc(-c3ccccc3[N+](=O)[O-])o2)C(=O)NCCN(C)C)cc1	TDP2 inh 25 | TDP2 confirm inactive
Cc1cc(NS(=O)(=O)c2ccc(NC(=O)Cc3ccc(Cl)c(Cl)c3)cc2)on1	none
O=C(/C=C/c1cccc([N+](=O)[O-])c1)NCCN1C(=O)S/C(=C\c2cccnc2)C1=O	TDP2 inh 25 | TDP2 confirm inactive
Cc1cc(NC(=O)CN(C)CCOc2ccccc2)ccc1Br	none
COCCCN1C(=O)[C@H](CC(=O)NCc2ccccc2)[C@]2(C(=O)OC)CCCCC=C12	none
O=C(O)CN1C(=O)/C(=C/c2ccc(SCc3ccccc3)o2)SC1=S	TDP2 inh 26 | TDP2 confirm inactive
COc1ccc(C2=C(c3ccc([N+](=O)[O-])cc3)C(=O)OC2)cc1	none
CC(=O)c1cc(-c2cccc(CO)c2)c(=O)n2c1CCC2	none
CC(=O)Nc1ccc(NCN2C(=O)C3C4CCC(C4)C3C2=O)cc1 (configuration not stated)	TDP2 inh 32, UHRF1 MBD2 ctr 29 | TDP2 confirm inactive
C=CCN=C1NC(c2cccc(Cl)c2)C(C(=O)OC)=C(C)N1C (configuration not stated)	none
COc1cc(/C=C2\OC(=O)c3c(OC)cccc32)ccc1O	none
O=C1C(Cl)=C(NCCN2CCOCC2)C(=O)c2ccccc21	TDP2 inh 31 | TDP2 confirm inactive
CCc1ccc(NC(=S)Nc2cccc3cnccc23)cc1	TDP2 inh 38 | TDP2 confirm inactive
Cn1ccc2c(N3c4ccccc4CCc4ccccc43)cc3c(c21)C1CCC3O1 (configuration not stated)	TDP2 inh 28 | TDP2 confirm inactive
c1ccc(-c2nc3ccccc3nc2-c2ccc(CN3CCC4(CC3)CNc3ccccc34)cc2)cc1	none
O=C(CCCCCN1C(=O)C2C3C=CC(C3)C2C1=O)Nc1cc(F)cc(F)c1 (configuration not stated)	none
Cc1ccc(-n2nc(C)c3c2OC(N)=C(C#N)C3c2ccccc2F)cc1 (configuration not stated)	TDP2 inh 26 | TDP2 confirm inactive
O=C(NCc1ccc2c(c1)OCO2)C(=O)NCC1OCCN1S(=O)(=O)c1ccc(Cl)cc1 (configuration not stated)	TDP2 inh 37.1 | TDP2 confirm inactive
COc1cc(C(CC(=O)Nc2ncccc2C)N2Cc3ccccc3C2=O)cc(OC)c1OC (configuration not stated)	TDP2 inh 26.0 | TDP2 confirm inactive
COc1ccc2c(C(c3ccccc3O)C3CCCN3S(=O)(=O)c3ccc(C)cc3)cn(C)c2c1 (configuration not stated)	none
